The values that follow come from ChEMBL document CHEMBL1122490, “Aporphines. 48. Enantioselectivity of (R)-(-)- and (S)-(+)-N-n-propylnorapomorphine on dopamine receptors” (J Med Chem, 1983).

In assay [1] the test system is Rattus norvegicus. Description: Stereotypic behavior of male Sprague-Dawley rats, after a sc administration of 5 dose(mg/kg). Type of assay: functional. Put shortly:
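Male Sprague-Dawley rats (175–200 g), group-housed with free food and water, 12-h light cycle. Drug freshly dissolved in ice-cold 1 mM citric acid/0.9% saline (1:4, v/v), given sc; vehicle injected as placebo. Stereotypy rated 0–3 by experienced observer from 30-s observations every 10 min over 60 min (maximum 18). Four to six rats per dose; means ± SEM.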

For assay [2], the species on record is Rattus norvegicus. Description: Percent control of stimulation of cAMP production in rat striatal homogenate at 50 micro M concentration. Type of assay: functional. Put shortly:
(§1)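 Rat corpus striatum homogenates were incubated with excess ATP and theophylline to inhibit phosphodiesterase. cAMP formed per 2.5-min assay above the basal (no agonist) level was measured by protein-binding assay. Results are given as mean pmol ± SEM, and as percent of the blank control, with 5–12 replicates per concentration.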

The species named for assay [3] is Rattus norvegicus. As to the kind of experiment: Stimulation of cAMP production in homogenates of corpus striatum from rat brain, at a concentration of 50 uM. Type of assay: functional, organism-based. The method, boiled down: as §1

Compound `CN1CCc2cccc3c2[C@H]1Cc1ccc(O)c(O)c1-3` [APOMORPHINE] gave a Stereotypy score in the assay on Rattus norvegicus [1] of 18. `NCCc1ccc(O)c(O)c1` displayed a Control in the assay listed under Rattus norvegicus [2] of 217%. The compound also showed a cAMP production in the assay listed under Rattus norvegicus [3] of 5.39 N.

For the compound `CCCN1CCc2cccc3c2[C@@H]1Cc1ccc(O)c(O)c1-3.CCCN1CCc2cccc3c2[C@H]1Cc1ccc(O)c(O)c1-3` (racemic; (+)), the Stereotypy score in the assay on Rattus norvegicus [1] is 17.2.

Turning to `CCCN1CCc2cccc3c2[C@@H]1Cc1ccc(O)c(O)c1-3.CCCN1CCc2cccc3c2[C@H]1Cc1ccc(O)c(O)c1-3` (racemic; (-)), in the assay with Rattus norvegicus [1], the Stereotypy score was 18.

`CCCN1CCc2cccc3c2[C@@H]1Cc1ccc(O)c(O)c1-3.CN1CCc2cccc3c2[C@H]1Cc1ccc(O)c(O)c1-3` (stereo in doubt; (+)) showed a Stereotypy score with Rattus norvegicus [1] of 17.5.

In the assay with Rattus norvegicus [1], `CCCN1CCc2cccc3c2[C@@H]1Cc1ccc(O)c(O)c1-3.CN1CCc2cccc3c2[C@H]1Cc1ccc(O)c(O)c1-3` (stereo in doubt; (-)) yielded a Stereotypy score of 17.7.
